Assay outcomes: PubChem BioAssay, The Scripps Research Institute Molecular Screening Center
GPR7 antagonist: human neuropeptides B/W receptor 1 antagonism. inhibition, % at 4.4 µM. AID 1861. P48145. GPR7-expressing cells, fluorescence antagonist assay. 290,000 compounds, 1.1% hits; in the data active means inhibition above about 16%, passing the limit was not always enough;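 further: cells stimulated with the agonist NPW; 0% = agonist with vehicle and 100% = vehicle without agonist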
GalR3 antagonist: human GalR3 antagonism. O60755. HEK293 GalR3-CNG cAMP membrane potential fluorescence; galR3 body fused to GalR1 C-terminus. inhibition, % at 3 µM. 360,000 compounds, 0.44% hits. AID 651719;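 active means inhibition above the screen-wide average plus 3 SD, cut at about 13% in these data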;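 further: forskolin and galanin both at EC90 stimulate the cells; cAMP rise reported by CNG channel membrane potential dye signal; 0% = forskolin plus galanin with DMSO and 100% = forskolin alone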
OX1R antag-1: blocks the human orexin 1 receptor; O43613; OX1R-expressing cells, FRET antagonist read-out; inhibition, % at 6.6 µM; 330,000 compounds, 1.8% hits; AID 485270; in the data active means inhibition mostly above about 38%, no sharp cut-off; inactive means mostly below about 40%;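 further: 0% = agonist challenge alone and 100% = reference antagonist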
Target sequence (O43613 whole entry, looked up): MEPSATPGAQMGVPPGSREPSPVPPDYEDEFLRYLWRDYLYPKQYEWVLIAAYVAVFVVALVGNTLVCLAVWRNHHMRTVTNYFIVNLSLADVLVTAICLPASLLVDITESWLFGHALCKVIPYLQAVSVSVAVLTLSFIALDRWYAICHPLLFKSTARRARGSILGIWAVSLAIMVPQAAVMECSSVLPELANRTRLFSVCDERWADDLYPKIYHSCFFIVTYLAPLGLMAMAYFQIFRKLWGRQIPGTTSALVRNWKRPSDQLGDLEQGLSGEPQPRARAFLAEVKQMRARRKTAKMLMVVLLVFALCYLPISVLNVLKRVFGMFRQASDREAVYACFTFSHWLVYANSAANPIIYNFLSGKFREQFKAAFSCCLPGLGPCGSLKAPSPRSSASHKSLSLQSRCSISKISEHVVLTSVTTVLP
CHO parental Ca: counter-screen: ATP calcium response change in parental CHO cells; AID 463079; parental CHO-K1, ATP-induced calcium, Fluo-8 fluorescence; 330,000 compounds, 0.63% hits; inhibition, % at 5.6 µM;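 active means inhibition above that plate's mean sample inhibition plus 3 SD, cut at about 26% in these data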;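 further: 0% = ATP-challenged DMSO wells and 100% = DMSO wells without ATP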
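material = parental CHO cells | also added = ATP as calcium-mobilizing challenge | dosing = single point at 5.6 µM | detection = intracellular calcium via Fluo-8 no-wash fluorescent dye | read-out = % inhibition | benchmarks = low control ATP plus DMSO, high control DMSO only | repeats = one well per compound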
OX1R antag-2: human HCRTR1 antagonism; O43613; CHO/OX1R cells, Fluo-8 calcium fluorescence, orexin A; inhibition, % at 5 µM; 330,000 compounds, 0.43% hits; AID 434989;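 active means inhibition above its plate's threshold, mean inhibition of all tested compounds on the plate plus 3 SD, cut at about 37% in these data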;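 further: 0% = orexin A challenge wells and 100% = SB-334867-A antagonist wells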
GalR3 conf: GalR3 (human) antagonism, confirmation; shares compounds with GalR3 antagonist; HEK293 GalR3 CNG cAMP biosensor, membrane potential fluorescence; galR3 fused to GalR1 carboxy tail; challenged with forskolin and galanin at EC90; inhibition, % at 3 µM; 1,600 compounds, 59% hits;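 active means inhibition above the primary screen's cutoff, the mean inhibition of all screened compounds plus 3 SD, cut at about 13% in these data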;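 further: 0% = forskolin plus galanin and 100% = forskolin alone with DMSO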
CNG parental: parental cell agonism counter-screen for GalR3 antagonists; shares compounds with GalR3 antagonist; 1,600 compounds, 10% hits; HEK293-CNG parental cells, cAMP membrane potential fluorescence; normalised: DMSO wells 0%, forskolin wells 100%; activation, % at 3 µM; in the data active means activation above about 1.3%
An asterisk follows results filed as active; / = no result shown. Compounds with a hit are over-represented: about 3.1% of the library has one in this group of screens.

SMILES	GPR7 antagonist	GalR3 antagonist	OX1R antag-1	CHO parental Ca	OX1R antag-2	GalR3 conf	CNG parental
O=C(O)CCCCCCCCCCP(=O)(c1ccccc1)c1ccccc1	-16	13*	15	-10	-13	-2	0
N#C/C(N=Nc1ccccc1O)=N\Nc1ccccc1O	/	61*	22	26	12	84*	-2
Fc1ccccc1-c1nc(NCc2ccco2)c2ccccc2n1	2	-5	46	-15	-31	/	/
CCCCC(=O)Nc1ccc(NC(=O)c2ccccc2[N+](=O)[O-])cc1OC	-5	1	26	-12	-12	/	/
O=C(Nc1ccc(Cl)cc1)c1cccc(N2C(=O)C3C4CCC(C4)C3C2=O)c1 (configuration not stated)	0	92*	17	-20	-26	-1	0
COc1cc(CCCN2C(=O)C(=O)NC[C@@H]2Cc2ccc(O)cc2)cc(OC)c1OC	/	16*	4	-2	-11	3	1
Cc1cc(Br)cn2c(Cc3cccc(Cl)c3)c(-c3ccco3)nc12	/	40*	/	/	/	41*	0
O=C(Nc1ccc(Cc2ccncc2)cc1)c1ccc(S(=O)(=O)N2CCCC2)cc1	11	73*	/	/	/	94*	0
Cc1ccc(Cn2cc(CN3CC(N4CCSCC4)CS3(=O)=O)nn2)cc1 (configuration not stated)	/	-5	/	/	/	/	/
NS(=O)(=O)c1ccc(CCNC(=O)CC(c2ccccc2)c2ccccc2)cc1	-7	-10	0	-9	-16	/	/
COc1ccc(NC(=O)C2Cc3c(-c4cccc(C(C)=O)c4)ccnc3O2)cc1OC (configuration not stated)	/	61*	/	/	/	104*	0
CC1Cc2ccccc2N1S(=O)(=O)c1cccc(C(=O)N2CCCCC2)c1 (configuration not stated)	/	-4	/	/	/	/	/
O=C(Cn1nc(-c2ccc(N3CCOCC3)c([N+](=O)[O-])c2)c2ccccc2c1=O)N1CCCCC1	-15	15*	21	-14	-17	60*	0
Brc1ccc(-c2ncc(-c3ccccc3)cn2)cc1	3	/	7	13	2	3	0
Nc1nc2ccccc2cc1C(=O)NCc1ccc(-c2ccccc2)cc1	/	87*	/	/	/	97*	0
O=C(Nc1ccc(F)c(Cl)c1)c1cc(C2CCCN(S(=O)(=O)c3cccc4cccnc34)C2)on1 (configuration not stated)	/	13*	/	/	/	6	-1
CSc1nc(N)c(C(=O)N(c2ccccc2)c2ccccc2)s1	/	-5	/	/	/	/	/
O=c1[nH]c2cc(Cl)c([N+](=O)[O-])nc2[nH]1	-6	24*	28	-7	-14	24*	0
CCOC(=O)c1ccc(NC(=O)c2ccc(CN3CCOCC3)cc2)cc1	5	94*	28	-1	-16	110*	0
COc1cc2c(cc1OC)C(c1ccc(C)cc1)NC(=O)C2 (configuration not stated)	-14	14*	/	/	/	3	0
COC(=O)c1cccc2c([N+](=O)[O-])c(NC(C)=O)cc(C(=O)OC)c12	/	1	/	/	/	/	/
COCc1cc(N2CCNC[C@H]2C)ccc1N1CCN(Cc2ccccc2)[C@H](C)C1	/	-4	/	/	/	/	/
CS(=O)(=O)c1nc(-c2ccc(F)cc2)cc(C(F)(F)F)n1	19	26*	/	/	/	25*	1
CCC(C)(C)n1nnnc1CN(Cc1cc2cc(OC)c(OC)cc2[nH]c1=O)C1CCCC1	7	18*	31	-2	-15	2	0
CC(NCC1COc2ccccc2O1)C(=O)NCc1ccccc1 (configuration not stated)	-5	13*	10	-9	-11	7	0
CCO[C@@H]1OC(C(=O)NCc2ccccc2)=C[C@H](C2CC2)[C@H]1CCCO	4	/	11	-25	-20	9	0
COC(=O)c1ccc(COc2ccccc2/C=N/NC(=O)c2cccnc2)cc1	7	13*	23	-18	-24	5	1
